Data as given in ChEMBL document CHEMBL1147951, “Synthesis and antimicrobial activity of symmetrical two-tailed dendritic tricarboxylato amphiphiles” (2007).
Values after ≈ are worked out from the molar mass of the structure shown.

The molecules below were run on Candida albicans (assay: Antimicrobial activity against Candida albicans by broth microdilution assay).
Assay type: functional
Method in brief: (§1)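 Compounds were dissolved in aqueous triethanolamine (stock pH 8–9) and serially diluted twofold in 1/10-strength BHI broth + 0.2% sucrose. Inocula were adjusted with buffered saline gelatin to McFarland No. 1; for A. niger, spores were scraped from PDA. Plates were incubated at 30 °C and turbidity was scored visually on day 4. MIC, run in triplicate, was the lowest concentration giving a prominent visible decrease in turbidity.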

| Structure (SMILES) | MIC |
| --- | --- |
| CCCCCCCCCCCN(CCCCCCCCCCC)C(=O)NC(CCC(=O)O)(CCC(=O)O)CCC(=O)O | > 10 mM |
| CCCCCCCC(CCCCCCC)NC(=O)NC(CCC(=O)O)(CCC(=O)O)CCC(=O)O | 3.1 mM (≈ 1550 µg/mL) |
| CCCCCCCCC(CCCCCCCC)NC(=O)NC(CCC(=O)O)(CCC(=O)O)CCC(=O)O | 0.74 mM (≈ 391 µg/mL) |
| CCCCCCCCCCCCCCNC(=O)NC(CCC(=O)O)(CCC(=O)O)CCC(=O)O | 1.6 mM (≈ 779 µg/mL) |

Each molecule was assayed on Klebsiella pneumoniae (assay: Antimicrobial activity against Klebsiella pneumoniae by broth microdilution assay).
Assay type: functional
Method in brief: (§2)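 Strains were E. coli strain C (ATCC 13706) and K. pneumoniae ATCC 4352, grown from a single colony in 1/10-strength BHI broth + 0.2% sucrose and adjusted with buffered saline gelatin to McFarland No. 1. Twofold dilution series of compound in triethanolamine/water used doubled medium and inoculum volumes. Plates were incubated at 37 °C and turbidity was scored visually on day 7. MIC, run in triplicate, was the lowest concentration giving a prominent visible turbidity decrease.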

| Structure (SMILES) | MIC |
| --- | --- |
| CCCCCCCCCCCN(CCCCCCCCCCC)C(=O)NC(CCC(=O)O)(CCC(=O)O)CCC(=O)O | > 0.95 mM |
| CCCCCCCC(CCCCCCC)NC(=O)NC(CCC(=O)O)(CCC(=O)O)CCC(=O)O | > 12 mM |
| CCCCCCCCC(CCCCCCCC)NC(=O)NC(CCC(=O)O)(CCC(=O)O)CCC(=O)O | > 12 mM |
| CCCCCCCCCCCCCCNC(=O)NC(CCC(=O)O)(CCC(=O)O)CCC(=O)O | 0.29 mM (≈ 141 µg/mL) |

The molecules below were run on Aspergillus niger (assay: Antimicrobial activity against Aspergillus niger by broth microdilution assay).
Assay type: functional
Method in brief: as §1

| Structure (SMILES) | MIC |
| --- | --- |
| CCCCCCCCCCCN(CCCCCCCCCCC)C(=O)NC(CCC(=O)O)(CCC(=O)O)CCC(=O)O | 10 mM (≈ 5990 µg/mL) |
| CCCCCCCC(CCCCCCC)NC(=O)NC(CCC(=O)O)(CCC(=O)O)CCC(=O)O | 6.2 mM (≈ 3100 µg/mL) |
| CCCCCCCCC(CCCCCCCC)NC(=O)NC(CCC(=O)O)(CCC(=O)O)CCC(=O)O | 5.9 mM (≈ 3120 µg/mL) |
| CCCCCCCCCCCCCCNC(=O)NC(CCC(=O)O)(CCC(=O)O)CCC(=O)O | 6.4 mM (≈ 3110 µg/mL) |

The molecules below were run on Escherichia coli (assay: Antimicrobial activity against Escherichia coli by broth microdilution assay).
Assay type: functional
Method in brief: as §2

| Structure (SMILES) | MIC |
| --- | --- |
| CCCCCCCCCCCN(CCCCCCCCCCC)C(=O)NC(CCC(=O)O)(CCC(=O)O)CCC(=O)O | 2.6 mM (≈ 1560 µg/mL) |
| CCCCCCCC(CCCCCCC)NC(=O)NC(CCC(=O)O)(CCC(=O)O)CCC(=O)O | 3.1 mM (≈ 1550 µg/mL) |
| CCCCCCCCC(CCCCCCCC)NC(=O)NC(CCC(=O)O)(CCC(=O)O)CCC(=O)O | 1.5 mM (≈ 793 µg/mL) |
| CCCCCCCCCCCCCCNC(=O)NC(CCC(=O)O)(CCC(=O)O)CCC(=O)O | 0.29 mM (≈ 141 µg/mL) |

The molecules below were run on Staphylococcus aureus (assay: Antimicrobial activity against Staphylococcus aureus by broth microdilution assay).
Assay type: functional
Method in brief: (§3)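 Twofold dilution series of amphiphile (dissolved in aqueous triethanolamine, pH 8–9) in 1/10-strength Brain Heart Infusion Broth with 0.2% sucrose. Inoculum from a single-colony broth culture, diluted with buffered saline gelatin to No. 1 McFarland turbidity. Incubated at 30 °C; turbidity scored visually on day 4. MIC = lowest concentration giving a prominent visible decrease in turbidity; triplicate.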

| Structure (SMILES) | MIC |
| --- | --- |
| CCCCCCCCCCCN(CCCCCCCCCCC)C(=O)NC(CCC(=O)O)(CCC(=O)O)CCC(=O)O | > 10 mM |
| CCCCCCCCCCCCCCNC(=O)NC(CCC(=O)O)(CCC(=O)O)CCC(=O)O | 6.4 mM (≈ 3110 µg/mL) |

What follows are molecules tested on Staphylococcus aureus (assay: Antimicrobial activity against methicillin-resistant Staphylococcus aureus by broth microdilution assay).
Assay type: functional
Method in brief: as §3

| Structure (SMILES) | MIC |
| --- | --- |
| CCCCCCCCCCCN(CCCCCCCCCCC)C(=O)NC(CCC(=O)O)(CCC(=O)O)CCC(=O)O | 10 mM (≈ 5990 µg/mL) |
| CCCCCCCCCCCCCCNC(=O)NC(CCC(=O)O)(CCC(=O)O)CCC(=O)O | 6.4 mM (≈ 3110 µg/mL) |

These molecules were tested on Micrococcus luteus (assay: Antimicrobial activity against Micrococcus luteus by broth microdilution assay).
Assay type: functional
Method in brief: as §1

| Structure (SMILES) | MIC |
| --- | --- |
| CCCCCCCCCCCN(CCCCCCCCCCC)C(=O)NC(CCC(=O)O)(CCC(=O)O)CCC(=O)O | 10 mM (≈ 5990 µg/mL) |
| CCCCCCCC(CCCCCCC)NC(=O)NC(CCC(=O)O)(CCC(=O)O)CCC(=O)O | > 12 mM |
| CCCCCCCCC(CCCCCCCC)NC(=O)NC(CCC(=O)O)(CCC(=O)O)CCC(=O)O | > 12 mM |
| CCCCCCCCCCCCCCNC(=O)NC(CCC(=O)O)(CCC(=O)O)CCC(=O)O | > 13 mM |

Each molecule was assayed on Cryptococcus neoformans (assay: Antimicrobial activity against Cryptococcus neoformans by broth microdilution assay).
Assay type: functional
Method in brief: as §1

| Structure (SMILES) | MIC |
| --- | --- |
| CCCCCCCCCCCN(CCCCCCCCCCC)C(=O)NC(CCC(=O)O)(CCC(=O)O)CCC(=O)O | > 0.95 mM |
| CCCCCCCC(CCCCCCC)NC(=O)NC(CCC(=O)O)(CCC(=O)O)CCC(=O)O | 1.1 mM (≈ 551 µg/mL) |
| CCCCCCCCC(CCCCCCCC)NC(=O)NC(CCC(=O)O)(CCC(=O)O)CCC(=O)O | 0.27 mM (≈ 143 µg/mL) |
| CCCCCCCCCCCCCCNC(=O)NC(CCC(=O)O)(CCC(=O)O)CCC(=O)O | 1.6 mM (≈ 779 µg/mL) |

These molecules were tested on Mycolicibacterium smegmatis (assay: Antimicrobial activity against Mycobacterium smegmatis by broth microdilution assay).
Assay type: functional
Method in brief: (§4)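 Strains were L. plantarum ATCC 14917, precultured in TSB, and M. smegmatis ATCC 607, precultured in Middlebrook 7H9. Inocula were diluted with buffered saline gelatin to McFarland No. 1. Twofold dilutions of compound in aqueous triethanolamine were made in 1/10-strength BHI broth + 0.2% sucrose and mixed with an equal volume of inoculum. Plates were incubated at 30 °C and scored visually for turbidity on day 4. MIC was determined in triplicate.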

| Structure (SMILES) | MIC |
| --- | --- |
| CCCCCCCCCCCN(CCCCCCCCCCC)C(=O)NC(CCC(=O)O)(CCC(=O)O)CCC(=O)O | 0.65 mM (≈ 389 µg/mL) |
| CCCCCCCC(CCCCCCC)NC(=O)NC(CCC(=O)O)(CCC(=O)O)CCC(=O)O | 3.1 mM (≈ 1550 µg/mL) |
| CCCCCCCCC(CCCCCCCC)NC(=O)NC(CCC(=O)O)(CCC(=O)O)CCC(=O)O | 1.5 mM (≈ 793 µg/mL) |
| CCCCCCCCCCCCCCNC(=O)NC(CCC(=O)O)(CCC(=O)O)CCC(=O)O | 0.58 mM (≈ 282 µg/mL) |

Each molecule was assayed on Lactiplantibacillus plantarum (assay: Antimicrobial activity against Lactobacillus plantarum by broth microdilution assay).
Assay type: functional
Method in brief: as §4

| Structure (SMILES) | MIC |
| --- | --- |
| CCCCCCCCCCCN(CCCCCCCCCCC)C(=O)NC(CCC(=O)O)(CCC(=O)O)CCC(=O)O | 10 mM (≈ 5990 µg/mL) |
| CCCCCCCC(CCCCCCC)NC(=O)NC(CCC(=O)O)(CCC(=O)O)CCC(=O)O | 6.2 mM (≈ 3100 µg/mL) |
| CCCCCCCCC(CCCCCCCC)NC(=O)NC(CCC(=O)O)(CCC(=O)O)CCC(=O)O | 5.9 mM (≈ 3120 µg/mL) |
| CCCCCCCCCCCCCCNC(=O)NC(CCC(=O)O)(CCC(=O)O)CCC(=O)O | 6.4 mM (≈ 3110 µg/mL) |

Each molecule was assayed on Saccharomyces cerevisiae (assay: Antimicrobial activity against Saccharomyces cerevisiae by broth microdilution assay).
Assay type: functional
Method in brief: as §1

| Structure (SMILES) | MIC |
| --- | --- |
| CCCCCCCCCCCN(CCCCCCCCCCC)C(=O)NC(CCC(=O)O)(CCC(=O)O)CCC(=O)O | 5.2 mM (≈ 3110 µg/mL) |
| CCCCCCCC(CCCCCCC)NC(=O)NC(CCC(=O)O)(CCC(=O)O)CCC(=O)O | 6.2 mM (≈ 3100 µg/mL) |
| CCCCCCCCC(CCCCCCCC)NC(=O)NC(CCC(=O)O)(CCC(=O)O)CCC(=O)O | 3 mM (≈ 1590 µg/mL) |
| CCCCCCCCCCCCCCNC(=O)NC(CCC(=O)O)(CCC(=O)O)CCC(=O)O | 0.58 mM (≈ 282 µg/mL) |
